Experimental findings from ChEMBL document CHEMBL4513216, “Probing the Open Global Health Chemical Diversity Library for Multistage-Active Starting Points for Next-Generation Antimalarials” (ACS Infect Dis, 2020) are described below.

The data set is described as follows: Toxicity liver stage against HepG2, at 10uM. Format: cell-based. The arrangement: test concentration 10 uM, cell line HepG2-A16-CD81EGFP. Conditions: human, HepG2-A16-CD81EGFP cells; read-out: INHIBITION
An outline of the steps: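 Uninfected HepG2-A16-CD81EGFP cells, 3 × 10^3 per well, 1536-well, plated on prespotted compound at 10 μM final, parasite-free screening media added to match infected plates; puromycin 10 μM positive, DMSO 0.5% negative; run in parallel with 48 h PbLuc assay at 37 °C, 5% CO2; viability by CellTiter-Glo luminescence, normalized to controls.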

Turning to `c1cnc(NCc2n[nH]c3c2CCN(Cc2cccnc2)C3)nc1`, the cytotoxicity at 10 µM was -7.15%.

With `Cc1cc(C)c(OCC(=O)NS(=O)(=O)c2cccnc2)c(C)c1`, the cytotoxicity at 10 µM was -1.35%.

As to `O=S(=O)(c1ccc(F)cc1)n1cc(Cl)cn1`, the cytotoxicity at 10 µM turned out to be 0.0667%.

In the case of `CCn1cc(NC(=O)NCC(C)N(C)C)cn1` (stereo not drawn), the cytotoxicity at 10 µM is -18.8%.

With `c1ncn(CC2CCCCN2Cc2csc(C3CCCC3)n2)n1` (stereo not drawn), the cytotoxicity at 10 µM was -6.44%.

`COC(=O)c1ccc(C(=O)N2CCc3c(ncn3C3CC3)C2)cc1`: the cytotoxicity at 10 µM is -3.34%.

With `CNC(=O)CC1CC2(CCN(Cc3nccs3)CC2)c2ccccc21` (stereo not drawn), the cytotoxicity at 10 µM is -15%.

Take `Cc1cc(C2CCCN(S(=O)(=O)c3cn[nH]c3)C2)ccn1` (stereo not drawn): the cytotoxicity at 10 µM is -1.77%.

For `COCCn1ccc(NC(=O)Nc2ccccc2)n1`, the cytotoxicity at 10 µM was -0.0425%.

With `CCC(=O)N1CCC2(CC1)CN(C(C)=O)c1ccc(C)cc12`, the cytotoxicity at 10 µM worked out at 8.82%.

On to `Fc1ccccc1OCCc1cc(C2CNCCO2)n[nH]1` (stereo not drawn), for which the cytotoxicity at 10 µM was -2.16%.

Turning to `Cc1c(C)n(Cc2ccccn2)c2nc3c(c(N)c12)CCCCCC3`, the cytotoxicity at 10 µM was 9.15%.

Turning to `CCOc1nnc(CN(CC)CC(=O)Nc2c(F)cccc2F)s1`, the cytotoxicity at 10 µM is -2.62%.

In the case of `Cc1ccc(CNCc2cccc3cn[nH]c23)c(OC2CCOC2)c1` (stereo not drawn), the cytotoxicity at 10 µM was found to be 9.6%.

Regarding `COCC(NC(=O)c1cc(NC(C)=O)ccc1Cl)c1ccccn1` (stereo not drawn), the cytotoxicity at 10 µM is -12.1%.

`COc1ccccc1NC(=O)Cc1c(C)nc2c(c1C)c(=O)[nH]n2C`: the cytotoxicity at 10 µM is -1.68%.

Turning to `CCNC(=O)C(C)(C)NC(=O)NCc1cccc(Br)c1`, the cytotoxicity at 10 µM was determined as 8.44%.

As for `CC1CN(C(=O)c2ccnc(-n3cncn3)c2)c2ccccc2S1` (stereo not drawn), the cytotoxicity at 10 µM is -5.69%.

Consider `COc1ccc(S(=O)(=O)N2CC(CC(=O)O)c3ccccc32)cc1` (stereo not drawn), for which the cytotoxicity at 10 µM was found to be 6.04%.

As to `Cc1cc(C)nc(N2CCCC2c2[nH]ncc2C(=O)N(C)C)n1` (stereo not drawn), the cytotoxicity at 10 µM was -1.51%.

On to `Cn1ccc(-c2cc(C(=O)N3CCC(O)CC3)c3ccccn23)n1`, for which the cytotoxicity at 10 µM was -98.3%.

Take `Cc1ccc(C(=O)NCC(O)CN2CCCC2=O)c(C)c1` (stereo not drawn): the cytotoxicity at 10 µM was -6.68%.

For `O=C(c1cnc[nH]1)N1CCC(Oc2cccnc2)CC1`, the cytotoxicity at 10 µM was found to be 6.87%.

Turning to `Cc1cc(C(=O)NCCN2CCCCC2)nn1C(C)(C)C`, the cytotoxicity at 10 µM was -3%.

In the case of `COc1ccc(-c2nc(CCNc3nnc(C)c(C)c3C#N)co2)cc1`, the cytotoxicity at 10 µM was -17.2%.

With `Fc1ccccc1C(CNc1ccncn1)N1CCCC1` (stereo not drawn), the cytotoxicity at 10 µM is 2.84%.

For the compound `CC(=O)N(C)CC(=O)Nc1cccc(N2CCN(CC3CC3)CC2)c1`, the cytotoxicity at 10 µM was determined as 1.75%.

In the case of `CS(=O)(=O)CCn1ccc(NC(=O)Cc2c[nH]c3ccccc23)n1`, the cytotoxicity at 10 µM turned out to be 2%.

Consider `CC(=O)N1CCN(C(=O)c2cccc(OCc3cscn3)c2)CC1`, for which the cytotoxicity at 10 µM is -7.57%.

For `O=C1COC2(CCN(Cc3nccs3)CC2)CN1c1ccccc1`, the cytotoxicity at 10 µM was -114%.

`CCc1nnsc1C(=O)NC1CCN(c2ccccn2)CC1`: the cytotoxicity at 10 µM is -2.49%.

For `N#Cc1cccnc1NCCNC(=O)N1CCSCC1`, the cytotoxicity at 10 µM was -1.22%.

Take `CCN1C(=O)CCCC12CCCN(C(=O)c1ccoc1C)C2` (stereo not drawn): the cytotoxicity at 10 µM is -11.8%.

As for `CC(C(=O)N1CCCCC1)n1nc(-c2cccs2)cc(N)c1=O` (stereo not drawn), the cytotoxicity at 10 µM is 10.8%.

As to `O=C(c1csc(-c2ccco2)n1)N(CC1CCOC1)C1CC1` (stereo not drawn), the cytotoxicity at 10 µM was -2.72%.

Turning to `O=C(O)CCn1nc(C(F)(F)F)c(Cl)c1C1CC1`, the cytotoxicity at 10 µM is 8.63%.

Regarding `COCCN1CCn2cc(CN(C)Cc3ccco3)nc2C1`, the cytotoxicity at 10 µM was -74.9%.

`Cc1cc(C)c2cc(CNC(C)C)c3nn(C)c(=O)n3c2c1`: the cytotoxicity at 10 µM is -5%.

For the compound `Cc1ccc(CNCC2Cn3nnc(-c4cccc(F)c4)c3CO2)o1` (stereo not drawn), the cytotoxicity at 10 µM is -0.617%.

As to `COC(=O)C(NC(=O)c1ccc(N(C)C)nc1)c1ccccc1` (stereo not drawn), the cytotoxicity at 10 µM was 4.15%.

For `N#CCc1ccc(OCC(=O)NS(=O)(=O)c2cccs2)cc1`, the cytotoxicity at 10 µM is 13.6%.

Regarding `Cc1nn(C)c(C)c1CC(C)NC(=O)NCc1ccn(C(C)C)n1` (stereo not drawn), the cytotoxicity at 10 µM is -1.54%.

Regarding `CCOc1ccc(Cl)c(C(=O)N2CCCSCC2)n1`, the cytotoxicity at 10 µM was -4.03%.

For the compound `O=C(CCc1ccsc1)Nc1cccnc1N1CCCC1`, the cytotoxicity at 10 µM was -7.07%.

Turning to `COCCN(C(=O)c1cc(-c2ccc(C)s2)[nH]n1)C1CC1`, the cytotoxicity at 10 µM worked out at 11.6%.

For `CC1CN(c2ncccc2C(=O)Nc2cccc3c2CCCC3)CCN1` (stereo not drawn), the cytotoxicity at 10 µM turned out to be 4.65%.

Take `CCCNC(=O)c1ccc2c(OC)n(C)nc2c1`: the cytotoxicity at 10 µM is 1.56%.

As to `c1ccc(Cc2nnc(CN3CCCCC3Cn3cncn3)o2)cc1` (stereo not drawn), the cytotoxicity at 10 µM is -20.4%.

Regarding `COC1COC2(CCN(C(=O)c3ncccn3)CC2)C1` (stereo not drawn), the cytotoxicity at 10 µM turned out to be 6.07%.

Regarding `Cc1ccc(CNC2(Cc3cc(-c4ccccc4)on3)COC2)o1`, the cytotoxicity at 10 µM is -3.24%.

Turning to `CCS(=O)(=O)CCNC(=O)NC(C)c1ccc(C)s1` (stereo not drawn), the cytotoxicity at 10 µM is -8.64%.

Turning to `COCC1CCN(CCCc2cn[nH]c2)CC1`, the cytotoxicity at 10 µM amounted to 11.3%.

Consider `CCS(=O)(=O)N1CCC2(CC1)CCn1c(-c3cnn(C)c3)cnc12`, for which the cytotoxicity at 10 µM is -138%.

Regarding `Cc1cc(C2CCCN(CCCS(N)(=O)=O)C2)n[nH]1` (stereo not drawn), the cytotoxicity at 10 µM was -20.1%.

For `CC(=O)c1c(O)n(C)c2ccccc12`, the cytotoxicity at 10 µM is 1.64%.

For `CC(C)Oc1cccc2c1c(NC(=O)CN(C)C)nn2CC(F)(F)F`, the cytotoxicity at 10 µM is -9.69%.

With `COc1ccc(CCC2CCCN(C(=O)c3cnc(N)nc3C)C2)cc1` (stereo not drawn), the cytotoxicity at 10 µM worked out at 1.14%.

For `Cc1nnc(NC(=O)NCc2cccnc2N(C)C)s1`, the cytotoxicity at 10 µM is -10.3%.

In the case of `CC(C)CNC(=O)N1CCC2(CCCO2)C1` (stereo not drawn), the cytotoxicity at 10 µM worked out at 12.9%.

Take `CCn1cc(NC(=O)NCC(C)N2CCCC2)cn1` (stereo not drawn): the cytotoxicity at 10 µM is -9.89%.

Regarding `Cc1nc2cc(=O)[nH]n2c(C)c1CNC(=O)C(C)Cc1ccccc1` (stereo not drawn), the cytotoxicity at 10 µM is -7.27%.

Regarding `Cc1ccc(S(=O)(=O)NC[C@H]2OC[C@@H](NCc3ccccc3)[C@@H]2O)cc1`, the cytotoxicity at 10 µM is -1.73%.

Turning to `CN(C)S(=O)(=O)N1CC[C@]2(O)CCN(CCc3cccc(F)c3)C[C@@H]2C1`, the cytotoxicity at 10 µM is -3.38%.

Regarding `CCCNC(=O)N1CCN(Cc2cc(C)no2)CC1`, the cytotoxicity at 10 µM is -1.18%.

For `COCCC(=O)N1CCCC2(CCN(c3ccccc3)C2=O)C1` (stereo not drawn), the cytotoxicity at 10 µM was -1.66%.

In the case of `CC(NC(N)=O)C(=O)NCc1ccnc(Oc2ccc(F)cc2)c1` (stereo not drawn), the cytotoxicity at 10 µM came out at 8.26%.

In the case of `O=C(NCc1cccnc1)C1=NN(c2ccccc2)C(=O)CN1`, the cytotoxicity at 10 µM was found to be 12.3%.

With `COc1ccc(CN2C[C@@H]3OCCN(C)[C@@H]3C2)cc1`, the cytotoxicity at 10 µM was -74.8%.

Consider `CC(C)=CCN1C[C@@H]2CC[C@H]1CN(C(=O)CSc1ccncc1)C2`, for which the cytotoxicity at 10 µM is -0.591%.

For the compound `c1cncc(CN2CC[C@H]3O[C@@H](COCC4CCOCC4)CC[C@H]32)c1`, the cytotoxicity at 10 µM is -73.5%.

On to `CC1(C(=O)N2CCC(n3cc(C4(O)CCCC4)nn3)CC2)CCCCC1`, for which the cytotoxicity at 10 µM amounted to 0.68%.

With `CN(C)C(=O)CCC(=O)N1CCC2(CC1)COC2`, the cytotoxicity at 10 µM amounted to 2.05%.

Turning to `COc1ccccc1OCc1cc(C(=O)N2C[C@@H](C)O[C@@H](C)C2)n[nH]1`, the cytotoxicity at 10 µM was -4.91%.

Take `CN1C(=O)[C@@H]2CC[C@H]1CN(Cc1cccc(OCc3ccccn3)c1)C2`: the cytotoxicity at 10 µM came out at 5.52%.

For the compound `Cc1cccn2cc(CC(=O)N(CCN(C)C)CC3CCCO3)nc12` (stereo not drawn), the cytotoxicity at 10 µM was found to be 0.462%.

With `NC(=O)c1cccnc1N1CCN(c2ncnc3c2CCNC3)CC1`, the cytotoxicity at 10 µM was -3.03%.

Turning to `COc1ccc(N2CCC(N(C)C(C)C(=O)N(C)C)CC2)cc1` (stereo not drawn), the cytotoxicity at 10 µM is 11%.

On to `Cc1cccc(CC(=O)Nc2cnn(C3CCOC3)c2)c1` (stereo not drawn), for which the cytotoxicity at 10 µM is -0.813%.

Take `O=C(Cn1cccnc1=O)NC(Cc1ccsc1)c1ccccn1` (stereo not drawn): the cytotoxicity at 10 µM was -5.66%.

`Cc1nonc1CNC(=O)C(C)Oc1ccccc1F` (stereo not drawn): the cytotoxicity at 10 µM amounted to 2.57%.

In the case of `CCCN1CCC(CNC(=O)C2(c3ccccc3)CCC2)C1` (stereo not drawn), the cytotoxicity at 10 µM is -6.29%.

As for `COC(CNC(=O)c1ccoc1)c1cccc(Cl)c1` (stereo not drawn), the cytotoxicity at 10 µM was 3.3%.

For the compound `CSc1ccc(C(=O)N2C[C@@H]3CC[C@H]2CN(Cc2cccnc2)C3)cc1`, the cytotoxicity at 10 µM was -7.38%.

On to `COCCN(CC1CCCN(C2Cc3ccccc3C2)C1)C(=O)CSC` (stereo not drawn), for which the cytotoxicity at 10 µM is -1.66%.

Regarding `CS(=O)(=O)N1CCCC12CCCN(S(=O)(=O)c1ccc(F)c(F)c1)C2` (stereo not drawn), the cytotoxicity at 10 µM worked out at 1.46%.

As for `CC(NC(=O)NCc1cccs1)c1ccc2c(c1)CCC(=O)N2` (stereo not drawn), the cytotoxicity at 10 µM was found to be 5.41%.

With `Cc1nc(C)n(C2CCCN(C(=O)COCc3ccccc3)C2)n1` (stereo not drawn), the cytotoxicity at 10 µM was -11%.

Consider `Cc1nn(C)c(Oc2ccccc2)c1CNC1CCCCNC1=O` (stereo not drawn), for which the cytotoxicity at 10 µM stood at 2.56%.

In the case of `CN(C)C[C@@H]1CN(C(=O)Cc2ccccc2)C[C@@H]1CO`, the cytotoxicity at 10 µM was -1.07%.

`CCn1cnnc1C1CCN(C(=O)c2cc3c(s2)CCOC3)CC1`: the cytotoxicity at 10 µM was -6.37%.

`COCc1csc(NC(=O)NCc2ncccc2C)n1`: the cytotoxicity at 10 µM was -2.6%.

With `CC(C)n1ccc2c(C(=O)NC3CN4CCC3CC4)cccc21` (stereo not drawn), the cytotoxicity at 10 µM is -54.2%.

As for `COC1CCN(C(=O)c2ccccc2NCc2cccnc2)CC1`, the cytotoxicity at 10 µM was -7.22%.

Turning to `CC(OCC1CC1)C(=O)N1CCCN(Cc2nccn2C(C)C)CC1` (stereo not drawn), the cytotoxicity at 10 µM was -11.9%.

As for `Cc1nccc(C(=O)N2CCCC2c2c(C)nn(C)c2C)n1` (stereo not drawn), the cytotoxicity at 10 µM is -2.42%.

`CC(C)OC(=O)N1C[C@@H]2CC[C@H]1CN(Cc1cccnc1)C2`: the cytotoxicity at 10 µM was determined as 0.189%.

As for `CC(C)C(=O)N1CCc2c(CN(C)Cc3ccco3)cncc2C1`, the cytotoxicity at 10 µM is -5.69%.

Turning to `Cc1nc(CNC(=O)Nc2ccc3c(c2)CCCC(=O)N3)sc1C`, the cytotoxicity at 10 µM was 5.06%.
